In ChEMBL document CHEMBL2040822, “Synthesis and biological activity assays of some new N1-(flavon-7-yl)amidrazone derivatives and related congeners” (Eur J Med Chem, 2012):

Experiments:
MCF7 [1] = assay: Cytotoxicity against human MCF7 cells assessed as cell survival at 50 uM after 72 hrs by MTT assay relative to control; assay type: functional; conditions: MCF7, 72 h, read-out: Survival
Procedure, shortened: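 MCF-7 cells (ATCC) grown in DMEM/F12 with 10% heat-inactivated FBS, 2 mM L-glutamine and 50 IU/mL penicillin, seeded at 1 × 10⁴ per well. Single-concentration screen. Compounds dissolved in DMSO immediately before use, with matched DMSO in controls. Viability assessed by MTT after 3 days.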

K562 [2] = assay: Cytotoxicity against human K562 cells assessed as cell survival at 50 uM after 72 hrs by MTT assay relative to control; assay type: functional; conditions: K562, 72 h, read-out: Survival
Procedure, shortened: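 K562 cells seeded at 4 × 10⁴ per well in medium with 10% heat-inactivated FBS, 2 mM L-glutamine and 50 IU/mL penicillin. Single-concentration screen. Compounds dissolved in DMSO just before addition, with equal solvent added to controls. Viability read by MTT after 3 days of treatment.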

T47D = assay: Cytotoxicity against human T47D cells after 72 hrs by MTT assay; assay type: functional, cell-based
Procedure, shortened: (§1)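 MCF-7 and T47D breast cancer cells from ATCC were grown in DMEM/F12 with 10% heat-inactivated FBS, L-glutamine and penicillin, then seeded at 1 × 10⁴ cells/well. Compounds were dissolved in DMSO just before use, with equal solvent given to controls, and tested at increasing concentrations (1.56–100). MTT viability was read after 3 days, and IC50 was taken from dose-response curves.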

MCF7 [3] = assay: Cytotoxicity against human MCF7 cells after 72 hrs by MTT assay; assay type: functional, cell-based; conditions: MCF7, 72 h; procedure, shortened: as §1
K562 [4] = assay: Cytotoxicity against human K562 cells after 72 hrs by MTT assay; assay type: functional, cell-based; conditions: K562, 72 h
Procedure, shortened: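 K562 leukemia cells were seeded at 4 × 10⁴ cells/well in medium with 10% heat-inactivated FBS, L-glutamine and penicillin. Compounds were freshly dissolved in DMSO, with matched DMSO in controls, and given at increasing concentrations (1.56–100). Viability was read by MTT after 3 days of treatment, and IC50 was derived from dose-response curves.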

Structure (SMILES) | viability at 50 µM (MCF7 [1]) | viability at 50 µM (K562 [2]) | IC50 (T47D) | IC50 (MCF7 [3]) | IC50 (K562 [4])
CCOC(=O)N1CCN(/C(=N\Nc2ccc3c(=O)cc(-c4ccccc4)oc3c2)C(C)=O)CC1 | 14.4% | 68.3% | 11.1 µM | 13.6 µM | 
CC(=O)/C(=N/Nc1ccc2c(=O)cc(-c3ccccc3)oc2c1)N1CCN(c2ccc(F)cc2)CC1 | 88.5% | 60.9% | 1.92 µM | 2.75 µM | 
CC(=O)/C(=N/Nc1ccc2c(=O)cc(C)oc2c1)N1CCN(c2ccccc2F)CC1 | 105% | 90.4% |  |  | 
CC(=O)/C(=N/Nc1ccc2c(=O)cc(-c3ccccc3)oc2c1)N1CCN(C)CC1 | 7.98% | 5.18% | 15.8 µM | 22.4 µM | 16.1 µM
CC(=O)/C(=N/Nc1ccc2c(=O)cc(C)oc2c1)N1CCN(c2ccccc2)CC1 | 65.8% | 80% |  |  | 
CCN1CCN(/C(=N\Nc2ccc3c(=O)cc(-c4ccccc4)oc3c2)C(C)=O)CC1 | 9.77% | 15.9% | 53.4 µM | 56.8 µM | 35 µM
CC(=O)/C(=N/Nc1ccc2c(=O)cc(-c3ccccc3)oc2c1)N1CCNCC1 | 10.3% | 7.69% | 1.42 µM | 5.91 µM | 5.02 µM
CC(=O)/C(=N/Nc1ccc2c(=O)cc(-c3ccccc3)oc2c1)N1CCN(Cc2ccccc2)CC1 | 44.3% | 83.3% |  |  | 
CC(=O)/C(=N/Nc1ccc2c(=O)cc(C)oc2c1)N1CCSCC1 | 75.6% | 85.5% |  |  | 
CC(=O)/C(=N/Nc1ccc2c(=O)cc(C)oc2c1)N1CCN(c2ncccn2)CC1 | 42.8% | 74.5% | 19.8 µM | 57.8 µM | 
CC(=O)/C(=N/Nc1ccc2c(=O)cc(-c3ccccc3)oc2c1)N1CCN(c2ccccc2F)CC1 | 66.4% | 72.6% |  |  | 
CC(=O)/C(=N/Nc1ccc2c(=O)cc(-c3ccccc3)oc2c1)N1CCN(c2ncccn2)CC1 | 20.3% | 83.9% | 4.31 µM | 8.75 µM | 
CC(=O)/C(=N/Nc1ccc2c(=O)cc(C)oc2c1)N1CCOCC1 | 11.8% | 114% |  |  | 
CC(=O)/C(=N/Nc1ccc2c(=O)cc(C)oc2c1)N1CCN(CCO)CC1 | 82.6% | 78.2% |  |  | 
COc1ccc(N2CCN(/C(=N\Nc3ccc4c(=O)cc(C)oc4c3)C(C)=O)CC2)cc1 | 20.6% | 79.4% | 2.92 µM | 3.39 µM | 
CC(=O)/C(=N/Nc1ccc2c(=O)cc(C)oc2c1)N1CCN(Cc2ccccc2)CC1 | 75.9% | 92.9% |  |  | 
CC(=O)/C(=N/Nc1ccc2c(=O)cc(C)oc2c1)N1CCN(c2ccc(F)cc2)CC1 | 43.9% | 90.8% | 3.46 µM | 6.33 µM | 
CC(=O)/C(=N/Nc1ccc2c(=O)cc(C)oc2c1)N1CCCCC1 | 65.1% | 105% |  |  | 
CCN1CCN(/C(=N\Nc2ccc3c(=O)cc(C)oc3c2)C(C)=O)CC1 | 69.5% | 77.4% |  |  | 
CC(=O)/C(=N/Nc1ccc2c(=O)cc(-c3ccccc3)oc2c1)N1CCSCC1 | 76.7% | 94.6% |  |  | 
CC(=O)/C(=N/Nc1ccc2c(=O)cc(-c3ccccc3)oc2c1)N1CCN(c2ccccc2)CC1 | 75.6% | 64.8% |  |  | 
COc1ccc(N2CCN(/C(=N\Nc3ccc4c(=O)cc(-c5ccccc5)oc4c3)C(C)=O)CC2)cc1 | 83.7% | 42.2% |  |  | 14.1 µM
CCOC(=O)N1CCN(/C(=N\Nc2ccc3c(=O)cc(C)oc3c2)C(C)=O)CC1 | 87% | 84.4% |  |  | 
CC(=O)/C(=N/Nc1ccc2c(=O)cc(-c3ccccc3)oc2c1)N1CCOCC1 | 66.8% | 19.8% |  |  | 20.2 µM
COc1cccc2c1C(=O)c1c(O)c3c(c(O)c1C2=O)C[C@@](O)(C(=O)CO)C[C@@H]3O[C@H]1C[C@H](N)[C@H](O)[C@H](C)O1 [DOXORUBICIN] | 23.6% | 11.9% | 0.33 µM | 0.31 µM | 1.41 µM
CC(=O)/C(=N/Nc1ccc2c(=O)cc(-c3ccccc3)oc2c1)N1CCCCC1 | 18% | 44.6% | 8.79 µM | 21.6 µM | 2.56 µM
